Reference: ChEMBL document CHEMBL4138097, “Investigation of pyrazolo-sulfonamides as putative small molecule oxytocin receptor agonists” (Eur J Med Chem, 2017)
The source made the active and inactive calls. No cut-off for these calls is given here. Where a SMILES comes first, the peptide text is derived from it. Bridges are numbered along the chain shown (N, C = ends). [ ]: non-standard residue; d: D form. Orn = NCCC[C@H](N)C(=O)O; Mpa = O=C(O)CCS

Key:
[1] = biological target: T1, Vasopressin V1a receptor (Homo sapiens, UniProt P37288); experiment: Agonist activity at human vasopressin 1a receptor expressed in CHO cell membranes assessed as increase in Ca2+ flux at 0.1 to 10 uM measured after 5 mins for every 2 secs by Ca5 dye based FLIPR assay; assay type: functional
Outline: (§1)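 Intracellular Ca2+ read by FLIPR with Ca5 dye in HEK or stably transfected CHO cells expressing hOTR or hV1aR. Compounds added alone at 100 nM and 10 μM. Response taken as the change in fluorescence.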
Target sequence in this assay (P37288 whole entry, looked up): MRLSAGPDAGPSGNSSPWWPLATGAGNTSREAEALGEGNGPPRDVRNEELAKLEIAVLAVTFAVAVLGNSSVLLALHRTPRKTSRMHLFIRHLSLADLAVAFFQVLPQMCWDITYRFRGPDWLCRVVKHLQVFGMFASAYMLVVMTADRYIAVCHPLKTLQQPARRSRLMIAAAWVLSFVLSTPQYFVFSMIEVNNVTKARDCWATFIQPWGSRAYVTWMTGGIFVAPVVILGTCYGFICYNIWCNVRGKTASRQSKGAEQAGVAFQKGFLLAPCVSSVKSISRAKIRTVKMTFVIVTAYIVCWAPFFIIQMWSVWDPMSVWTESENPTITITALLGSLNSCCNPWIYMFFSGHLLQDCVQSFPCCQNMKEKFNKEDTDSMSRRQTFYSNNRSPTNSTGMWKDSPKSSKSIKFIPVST

[2] = biological target: T1, Vasopressin V1a receptor; experiment: Antagonist activity at human vasopressin 1a receptor expressed in CHO cell membranes assessed as inhibition of AVP-induced IP1 accumulation by measuring IP1 level at 10 uM measured after 1 hr by fluorescence assay relative to control; assay type: functional, cell-based; design: scale not given: the % may be the effect or the level left
Target sequence in this assay (P37288 whole entry, looked up): as above

[3] = biological target: T2, Oxytocin receptor (Homo sapiens) (UniProt P30559); experiment: Agonist activity at human OTR expressed in HEK293 cell membranes induction of IP1 accumulation at 0.1 to 10 uM measured after 1 hr by fluorescence assay; assay type: functional, cell-based
T2 sequence (whole entry): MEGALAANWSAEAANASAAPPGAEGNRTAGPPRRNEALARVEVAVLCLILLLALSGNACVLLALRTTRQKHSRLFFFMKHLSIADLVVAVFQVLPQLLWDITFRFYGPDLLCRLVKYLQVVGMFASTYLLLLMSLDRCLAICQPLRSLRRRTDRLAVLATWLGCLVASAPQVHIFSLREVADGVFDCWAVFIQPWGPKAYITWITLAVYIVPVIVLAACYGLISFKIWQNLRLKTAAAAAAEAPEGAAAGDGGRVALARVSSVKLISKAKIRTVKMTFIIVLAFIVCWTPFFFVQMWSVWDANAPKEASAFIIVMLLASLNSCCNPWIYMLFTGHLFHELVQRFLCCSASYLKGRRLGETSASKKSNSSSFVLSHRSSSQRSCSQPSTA
Outline: (§2)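 IP1 accumulation in HEK or stably transfected CHO cells expressing hOTR or hV1aR. Compounds tested alone at 100 nM and 10 μM against vehicle (basal). Reference agonist was OT 10 nM at hOTR or AVP 10 nM at hV1aR. Non-transfected HEK cells given OT served as a specificity check. Mean ± S.E.M.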

[4] = biological target: T1, Vasopressin V1a receptor; experiment: Agonist activity at human vasopressin 1a receptor expressed in HEK293 cell membranes assessed as induction of IP1 accumulation at 0.1 to 10 uM measured after 1 hr by fluorescence assay; assay type: functional, cell-based; outline: as §2
Target sequence in this assay (P37288 whole entry, looked up): as the sequence (P37288 whole entry, looked up) above

[5] = biological target: T2, Oxytocin receptor (Homo sapiens); experiment: Antagonist activity at human OTR expressed in CHO cell membranes assessed as inhibition of OT-induced IP1 accumulation by measuring IP1 level at 100 nM measured after 1 hr by fluorescence assay relative to control; assay type: functional, cell-based; design: scale not given: the % may be the effect or the level left
[6] = biological target: T1, Vasopressin V1a receptor; experiment: Antagonist activity at human vasopressin 1a receptor expressed in CHO cell membranes assessed as inhibition of AVP-induced IP1 accumulation by measuring IP1 level at 100 nM measured after 1 hr by fluorescence assay relative to control; assay type: functional, cell-based; design: scale not given: the % may be the effect or the level left
Target sequence in this assay (P37288 whole entry, looked up): as the sequence (P37288 whole entry, looked up) above

[7] = biological target: T2, Oxytocin receptor (Homo sapiens); experiment: Positive allosteric modulation of human OTR expressed in HEK293 cell membranes assessed as increase in OT-induced IP1 accumulation at 10 uM measured after 1 hr by fluorescence assay; assay type: functional, cell-based
Outline: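 hOTR-transfected HEK cells treated with ~EC10 OT (3 nM) plus compound (10 μM) or vehicle (0.1% DMSO). IP1 measured and compared with OT plus vehicle. Mean ± S.E.M.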

[8] = biological target: T2, Oxytocin receptor (Homo sapiens); experiment: Antagonist activity at human OTR expressed in HEK293 cell membranes assessed as inhibition of OT-induced IP1 accumulation by measuring IP1 level at 100 nM measured after 1 hr by flourescence assay relative to control; assay type: functional, cell-based; design: scale not given: the % may be the effect or the level left
[9] = biological target: T2, Oxytocin receptor (Homo sapiens); experiment: Agonist activity at human OTR expressed in CHO cell membranes assessed as induction of IP1 accumulation at 0.1 to 10 uM measured after 1 hr by fluorescence assay; assay type: functional, cell-based; outline: as §2
[10] = biological target: T3, Oxytocin receptor (Homo sapiens, UniProt P30559); experiment: Antagonist activity at human OTR expressed in CHO cell membranes assessed as inhibition of OT-induced IP1 accumulation measured after 1 hr by fluorescence assay; assay type: functional, cell-based
T3 sequence (P30559 whole entry): T2 sequence (whole entry)

[11] = biological target: T1, Vasopressin V1a receptor; experiment: Antagonist activity at human vasopressin 1a receptor expressed in HEK293 cell membranes assessed as inhibition of AVP-induced IP1 accumulation measured after 1 hr by fluorescence assay; assay type: functional, cell-based
Target sequence in this assay (P37288 whole entry): as the sequence (P37288 whole entry, looked up) above

[12] = biological target: T2, Oxytocin receptor (Homo sapiens); experiment: (§3) Antagonist activity at human OTR expressed in HEK293 cell membranes assessed as inhibition of OT-induced increase in Ca2+ flux by measuring intracellular calcium level at 10 uM preincubated for 5 mins followed by OT addition measured after 5 mins for every 2 secs by Ca5 dye based FLIPR assay (reference value: 4.5 +/- 0.1%); assay type: functional
Outline: (§4)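 HEK cells were pre-incubated 5 min with compound (10 μM) or vehicle (0.1% DMSO). Agonist was then added: OT for hOTR, AVP for hV1aR. Peak Ca5 fluorescence was taken as fold-change over baseline. A 4-parameter fit gave pEC50 and Max. Run in duplicate with 5-6 independent replicates, mean ± S.E.M.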

[13] = biological target: T2, Oxytocin receptor (Homo sapiens); experiment: Agonist activity at human OTR expressed in CHO cell membranes assessed as increase in Ca2+ flux at 0.1 to 10 uM measured after 5 mins for every 2 secs by Ca5 dye based FLIPR assay; assay type: functional; outline: as §1
[14] = biological target: T1, Vasopressin V1a receptor; experiment: Antagonist activity at human vasopressin 1a receptor expressed in HEK293 cell membranes assessed as inhibition of AVP-induced IP1 accumulation by measuring IP1 level at 100 nM measured after 1 hr by fluorescence assay relative to control; assay type: functional, cell-based; design: scale not given: the % may be the effect or the level left
Target sequence in this assay (P37288 whole entry, looked up): as the sequence (P37288 whole entry, looked up) above

[15] = biological target: T3, Oxytocin receptor; experiment: Displacement of [3H]-oxytocin from human OTR expressed in HEK293 cell membranes after 90 mins by microbeta scintillation counting method
[16] = biological target: T1, Vasopressin V1a receptor; experiment: Agonist activity at human vasopressin 1a receptor expressed in CHO cell membranes assessed as induction of IP1 accumulation at 0.1 to 10 uM measured after 1 hr by fluorescence assay; assay type: functional, cell-based; outline: as §2
Target sequence in this assay (P37288 whole entry, looked up): as the sequence (P37288 whole entry, looked up) above

[17] = biological target: T2, Oxytocin receptor (Homo sapiens); experiment: Agonist activity at human OTR expressed in HEK293 cell membranes assessed as increase in Ca2+ flux at 0.1 to 10 uM measured after 5 mins for every 2 secs by Ca5 dye based FLIPR assay; assay type: functional; outline: as §1
[18] = biological target: T3, Oxytocin receptor; experiment: Antagonist activity at human OTR expressed in HEK293 cell membranes assessed as inhibition of OT-induced IP1 accumulation measured after 1 hr by fluorescence assay; assay type: functional, cell-based
[19] = biological target: T1, Vasopressin V1a receptor; experiment: Agonist activity at human vasopressin 1a receptor expressed in HEK293 cell membranes assessed as increase in Ca2+ flux at 0.1 to 10 uM measured after 5 mins for every 2 secs by Ca5 dye based FLIPR assay; assay type: functional; outline: as §1
[20] = biological target: T1, Vasopressin V1a receptor; experiment: Antagonist activity at human vasopressin 1a receptor expressed in HEK293 cell membranes assessed as inhibition of AVP-induced IP1 accumulation by measuring IP1 level at 10 uM measured after 1 hr by fluorescence assay relative to control; assay type: functional, cell-based; design: scale not given: the % may be the effect or the level left
[21] = biological target: T2, Oxytocin receptor (Homo sapiens); experiment: Antagonist activity at human OTR expressed in HEK293 cell membranes assessed as inhibition of OT-induced IP1 accumulation by measuring IP1 level at 10 uM measured after 1 hr by fluorescence assay relative to control; assay type: functional, cell-based; design: scale not given: the % may be the effect or the level left
[22] = biological target: T2, Oxytocin receptor (Homo sapiens); experiment: Antagonist activity at human OTR expressed in CHO cell membranes assessed as inhibition of OT-induced IP1 accumulation by measuring IP1 level at 10 uM measured after 1 hr by fluorescence assay relative to control; assay type: functional, cell-based; design: scale not given: the % may be the effect or the level left
[23] = biological target: T1, Vasopressin V1a receptor; experiment: Displacement of [3H]-vasopressin from human vasopressin 1a receptor expressed in HEK293 cell membranes after 90 mins by microbeta scintillation counting method
Target sequence in this assay (P37288 whole entry): as the sequence (P37288 whole entry, looked up) above

[24] = biological target: T1, Vasopressin V1a receptor; experiment: as §3, with “vasopressin 1a receptor” for “OTR”, “AVP-induced” for “OT-induced”, “AVP” for “OT”, “5.2” for “4.5”, “0.2%)” for “0.1%)”; assay type: functional; outline: as §4
[25] = biological target: T1, Vasopressin V1a receptor; experiment: Antagonist activity at human vasopressin 1a receptor expressed in CHO cell membranes assessed as inhibition of AVP-induced IP1 accumulation by measuring IP1 level measured after 1 hr by fluorescence assay; assay type: functional, cell-based
Target sequence in this assay (P37288 whole entry): as the sequence (P37288 whole entry, looked up) above

Compound | Activity [1] | Activity [2] [%] | Activity [4] | Activity [5] [%] | Activity [6] [%] | Activity [7] | Activity [8] [%] | Activity [9] | IC50 [10] [µM] | IC50 [11] [µM] | %max [12] [%] | Activity [13] | Activity [14] [%] | Ki [15] [µM] | Activity [16] | Activity [17] | IC50 ([18]; read-out: pIC50 (converted)) [µM] | Activity [19] | Activity [20] [%] | Activity [21] [%] | also measured
Cn1nccc1NS(=O)(=O)c1ccc(Cl)cc1 | inactive | 105 | inactive | 90.5 | 100 | inactive | 82.5 | inactive | > 10 | > 10 | 4 | inactive | 112 | > 10 | inactive | inactive | > 10 | inactive | 105 | 72.5 | Activity [3]: inactive; Activity [22]: 94.7%; Ki [23]: > 10 µM; %max [24]: 5%; IC50 [25]: > 10 µM
O=S(=O)(Nc1ccnn1-c1ccccn1)c1ccc(Cl)cc1 | inactive | 116 | inactive | 83.9 | 103 | inactive | 89.5 | inactive | > 10 | > 10 | 4.5 | inactive | 85.9 | > 10 | inactive | inactive | > 10 | inactive | 80.2 | 78.1 | Activity [22]: 71.1%; Ki [23]: > 10 µM; %max [24]: 5.3%; IC50 [25]: > 10 µM
Cn1nccc1NS(=O)(=O)c1ccc(C(F)(F)F)cc1 | inactive | 79.3 | inactive | 85.5 | 86.5 | inactive | 98.3 | inactive | > 10 | > 10 | 4.4 | inactive | 84.7 | > 10 | inactive | inactive | > 10 | inactive | 77.9 | 90.4 | Activity [3]: inactive; Activity [22]: 79.5%; Ki [23]: > 10 µM; %max [24]: 5.1%; IC50 [25]: > 10 µM
CCOc1ccc(C[C@H]2NC(=O)CCSSC[C@@H](C(=O)N3CCC[C@H]3C(=O)N[C@@H](CCCN)C(=O)NCC(N)=O)NC(=O)[C@H](CC(N)=O)NC(=O)[C@H]([C@@H](C)O)NC(=O)[C@H]([C@@H](C)CC)NC2=O)cc1 [ATOSIBAN] ([Mpa][dY](Et)ITNCP[Orn]G-NH2; disulfide 1-6) | – | – | – | – | – | – | – | – | – | – | – | – | – | – | – | – | – | – | – | – | IC50 ([18]; read-out: IC50): 0.372 µM
O=S(=O)(Nc1ccnn1-c1ccccn1)c1ccc(C(F)(F)F)cc1 | inactive | 83.1 | inactive | 83.2 | 84.8 | inactive | 70.6 | inactive | > 10 | > 10 | 4.4 | inactive | 109 | > 10 | inactive | inactive | > 10 | inactive | 104 | 65.5 | Activity [22]: 82.1%; Ki [23]: > 10 µM; %max [24]: 5.3%; IC50 [25]: > 10 µM
